Data: ChEMBL document CHEMBL3244123, “Isoquinolines. 5. Synthesis and antiarrhythmic activity of benzylisoquinoline derivatives” (J Med Chem, 1977)
Calls of active or inactive are those of the source. The rule behind the calls is not given here.

How the values were obtained:
Mus musculus [1] = assay: Toxicity in Swiss albino mouse assessed as loss of righting reflex at 100 mg/kg, sc measured up to 20 mins; format: organism-based; design: dose 100 mg/kg, route subcutaneous; conditions: in vivo
Outline: (§1)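 Female Swiss albino mice, ten per dose, were given drug in 0.9% saline sc and watched for 20 min before chloroform challenge. Ataxia, convulsions, loss of righting reflex and death were each reported as number of animals affected of ten.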

Mus musculus [2] = assay: Toxicity in Swiss albino mouse assessed as convulsions at 100 mg/kg, sc measured up to 20 mins; format: organism-based; design: dose 100 mg/kg, route subcutaneous; conditions: in vivo; outline: as §1
Mus musculus [3] = assay: Toxicity in Swiss albino mouse assessed as mortality at 100 mg/kg, sc measured up to 20 mins; format: organism-based; design: dose 100 mg/kg, route subcutaneous; conditions: in vivo; outline: as §1
Mus musculus [4] = assay: Toxicity in Swiss albino mouse assessed as ataxia at 138 mg/kg, sc measured up to 20 mins; format: organism-based; design: dose 138 mg/kg, route subcutaneous; conditions: in vivo; outline: as §1
Mus musculus [5] = assay: Toxicity in Swiss albino mouse assessed as mortality at 138 mg/kg, sc measured up to 20 mins; format: organism-based; design: dose 138 mg/kg, route subcutaneous; conditions: in vivo; outline: as §1
Mus musculus [6] = assay: Antiarrhythmic activity in sc dosed Swiss albino mouse assessed as protection against chloroform-induced ventricular fibrillation compound administered 20 mins prior to challenge; format: functional; conditions: Heart
Outline: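 Female Swiss albino mice, ten per dose, given drug sc in 0.9% saline; screen at 100 mg/kg (raised to 200 mg/kg if neither protection nor toxicity), observed 20 min for toxicity, then exposed to chloroform vapour; absence of ventricular fibrillation counted as protection. Full tests used three log-spaced doses; ED50 with 95% Fieller limits by Berkson minimum logit χ² analysis.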

Mus musculus [7] = assay: Toxicity in Swiss albino mouse assessed as convulsions at 138 mg/kg, sc measured up to 20 mins; format: organism-based; design: dose 138 mg/kg, route subcutaneous; conditions: in vivo; outline: as §1
Mus musculus [8] = assay: Toxicity in Swiss albino mouse assessed as loss of righting reflex at 138 mg/kg, sc measured up to 20 mins; format: organism-based; design: dose 138 mg/kg, route subcutaneous; conditions: in vivo; outline: as §1
Mus musculus [9] = assay: Toxicity in Swiss albino mouse assessed as ataxia at 100 mg/kg, sc measured up to 20 mins; format: organism-based; design: dose 100 mg/kg, route subcutaneous; conditions: in vivo; outline: as §1
Canis familiaris [10] = assay: Antiarrhythmic activity in beagle dog myocardial infarction model assessed as mean arterial blood pressure at 0.5 mg/kg/min, iv administered as infusion (reference value: 80 to 115 mmHg)
Canis familiaris [11] = assay: Antiarrhythmic activity in beagle dog myocardial infarction model assessed as ventricular ectopic beats at 0.5 mg/kg/min, iv administered as infusion (reference value: 84 to 98 %); format: functional, Canis lupus familiaris, Heart
Outline: (§2)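 Drug infused iv via a fore limb vein at 0.5 mg/kg/min (as base, in 0.9% saline, pH 6–7) until clearing (ventricular ectopic activity ≤5% for a consecutive 5 min); EKG and vital signs monitored during and after infusion.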

Canis familiaris [12] = assay: Antiarrhythmic activity in beagle dog myocardial infarction model assessed as concentration required for reduction in ventricular ectopic activity to 5% or less for a consecutive 5 min compound administered iv as infusion; format: functional, Canis lupus familiaris, Heart; outline: as §2
Mus musculus [13] = assay: Antiarrhythmic activity in Swiss albino mouse assessed as protection against chloroform-induced ventricular fibrillation at 100 mg/kg, sc administered 20 mins prior to challenge; format: functional, organism-based; design: dose 100 mg/kg; conditions: Heart
Outline: (§3)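 Female Swiss albino mice, groups of ten, received drug in 0.9% saline sc at 100 mg/kg; dose raised to 200 mg/kg when neither protection nor toxicity appeared. After 20 min, mice were exposed to chloroform vapour. Absence of ventricular fibrillation counted as protection, reported as number protected of ten.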

Mus musculus [14] = assay: Antiarrhythmic activity in Swiss albino mouse assessed as protection against chloroform-induced ventricular fibrillation at 47 mg/kg, sc administered 20 mins prior to challenge; format: functional, organism-based; design: dose 47 mg/kg; conditions: Heart
Outline: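 Female Swiss albino mice, ten per dose, received drug in 0.9% saline sc at one of three log-spaced doses. After 20 min, mice were exposed to chloroform vapour. Mice without ventricular fibrillation were scored protected, reported as number protected of ten.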

Mus musculus [15] = assay: Toxicity in Swiss albino mouse assessed as loss of righting reflex at 47 mg/kg, sc measured up to 20 mins; format: organism-based; design: dose 47 mg/kg, route subcutaneous; conditions: in vivo; outline: as §1
Mus musculus [16] = assay: Toxicity in Swiss albino mouse assessed as ataxia at 47 mg/kg, sc measured up to 20 mins; format: organism-based; design: dose 47 mg/kg, route subcutaneous; conditions: in vivo; outline: as §1
Canis familiaris [17] = assay: Toxicity in beagle dog myocardial infarction model assessed as head tremors compound administered iv as infusion; format: organism-based, Canis lupus familiaris; conditions: in vivo; outline: as §2
Canis familiaris [18] = assay: Antiarrhythmic activity in beagle dog myocardial infarction model assessed as ventricular rate at 0.5 mg/kg/min, iv administered as infusion (reference value: 126 to 221 bpm); format: functional, Canis lupus familiaris, Heart; outline: as §2
Canis familiaris [19] = assay: Toxicity in beagle dog myocardial infarction model assessed as convulsions compound administered iv as infusion; format: organism-based, Canis lupus familiaris; conditions: in vivo; outline: as §2
Mus musculus [20] = assay: Antiarrhythmic activity in Swiss albino mouse assessed as protection against chloroform-induced ventricular fibrillation at 200 mg/kg, sc administered 20 mins prior to challenge; format: functional, organism-based; design: dose 200 mg/kg; conditions: Heart; outline: as §3
Mus musculus [21] = assay: Toxicity in Swiss albino mouse assessed as ataxia at 200 mg/kg, sc measured up to 20 mins; format: organism-based; design: dose 200 mg/kg, route subcutaneous; conditions: in vivo; outline: as §1
Mus musculus [22] = assay: Toxicity in Swiss albino mouse assessed as mortality at 200 mg/kg, sc measured up to 20 mins; format: organism-based; design: dose 200 mg/kg, route subcutaneous; conditions: in vivo; outline: as §1
Mus musculus [23] = assay: Toxicity in Swiss albino mouse assessed as convulsions at 200 mg/kg, sc measured up to 20 mins; format: organism-based; design: dose 200 mg/kg, route subcutaneous; conditions: in vivo; outline: as §1
Mus musculus [24] = assay: Toxicity in Swiss albino mouse assessed as loss of righting reflex at 200 mg/kg, sc measured up to 20 mins; format: organism-based; design: dose 200 mg/kg, route subcutaneous; conditions: in vivo; outline: as §1

Compound	Activity (Mus musculus [1])	Activity (Mus musculus [2])	Activity (Mus musculus [3])	Activity (Mus musculus [9])	other results
COc1ccc(Cc2nccc3cc(OC)c(OC)cc23)cc1OC [PAPAVERINE]	Non-toxic	Non-toxic	Non-toxic	–	–
CCN(CC)CC(=O)Nc1c(CC2c3ccccc3CCN2C)ccc(OC)c1OC.Cl (centres undefined)	–	–	–	–	Activity (Mus musculus [4]): Non-toxic; Activity (Mus musculus [5]): Non-toxic; ED50 (Mus musculus [6]): 147 mg/kg; Activity (Mus musculus [7]): Non-toxic; Activity (Mus musculus [8]): Non-toxic
CCNCC(=O)Nc1c(Cc2nccc3ccccc23)ccc(OC)c1OC	Non-toxic	Non-toxic	Non-toxic	Non-toxic	Activity (Canis familiaris [10]): 85%; Activity (Canis familiaris [11]): 0%; Activity (Canis familiaris [12]): 10 mg/kg
COc1ccc(CC2c3cc(OC)c(OC)cc3CCN2C)cc1OC (racemic) [LAUDANOSINE]	Non-toxic	Toxic	Toxic	Toxic	Activity (Mus musculus [13]): inactive; Activity (Mus musculus [14]): inactive; Activity (Mus musculus [15]): Non-toxic; Activity (Mus musculus [16]): Non-toxic
CCN(CC)CC(=O)Nc1c(C)cccc1C [LIDOCAINE]	Toxic	Toxic	Non-toxic	Toxic	Activity (Mus musculus [13]): Active
CCN(CC)CC(=O)Nc1c(Cc2nccc3ccccc23)ccc(OC)c1OC	Non-toxic	Non-toxic	Non-toxic	Non-toxic	Activity (Canis familiaris [17]): 6.25 mg/kg; Activity (Canis familiaris [18]): 135%; Activity (Canis familiaris [19]): 15.75 mg/kg; Activity (Canis familiaris [10]): 90%; Activity (Canis familiaris [11]): 0%; Activity (Canis familiaris [12]): 46.5 mg/kg
CCN(CC)CC(=O)Nc1cc(OC)ccc1Cc1nccc2ccccc12	Non-toxic	Non-toxic	Non-toxic	Non-toxic	Activity (Mus musculus [20]): inactive; Activity (Mus musculus [13]): inactive; Activity (Mus musculus [21]): Non-toxic; Activity (Mus musculus [22]): Non-toxic; Activity (Mus musculus [23]): Non-toxic; Activity (Mus musculus [24]): Non-toxic
CCN(CC)CC(=O)Nc1cc(OC)c(OC)cc1C.Cl	Non-toxic	Non-toxic	Non-toxic	Non-toxic	Activity (Mus musculus [13]): inactive; Activity (Mus musculus [21]): Non-toxic; Activity (Mus musculus [22]): Non-toxic; Activity (Mus musculus [23]): Non-toxic; Activity (Mus musculus [24]): Non-toxic
CCN(CC)CC(=O)Nc1cc(OC)ccc1C.Cl	–	–	–	–	Activity (Mus musculus [21]): Non-toxic; Activity (Mus musculus [22]): Non-toxic; Activity (Mus musculus [23]): Non-toxic; Activity (Mus musculus [24]): Non-toxic
COc1ccc(Cc2nccc3ccccc23)c(NC(=O)CN)c1OC	Non-toxic	Non-toxic	Non-toxic	Non-toxic	–
CCNCC(=O)Nc1cc(OC)c(OC)cc1Cc1nccc2cc(OC)c(OC)cc12	Non-toxic	Non-toxic	Non-toxic	–	–
CCN(CC)CC(=O)Nc1cc(OC)c(OC)cc1Cc1nccc2cc(OC)c(OC)cc12	Non-toxic	Non-toxic	Non-toxic	Non-toxic	–
COc1ccc(Cc2nccc3ccccc23)c(NC(=O)C(C)N)c1OC (centres undefined)	Non-toxic	Non-toxic	Non-toxic	Non-toxic	–
CCN(CC)CC(=O)Nc1cc(OC)c(OC)cc1Cc1nccc2ccccc12	Non-toxic	Non-toxic	Non-toxic	–	–
